Compound activity: PubChem BioAssay, Broad Institute
An excerpt weighted towards active compounds, which were near 2.6% of everything screened.
Ecoli rRNA inh: inhibitors of bacterial rRNA selective over humanized ribosomes; E. coli WT GFP vs humanized-ribosome RFP mutants, fluorescence, 24 h; stronger effect = lower value; DMSO median 0, no signal -100; 1.6% of 350,000 active; AID 720706; GFP signal change (wild-type ribosome), % (concentration not given with the values);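 active = significant combined selectivity score with lowered wild-type GFP, culture density cut under 30%, mutant RFP and density less affected; inactive = any of these conditions unmet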
SR-BI DiI inh: inhibitors of mouse SR-BI mediated HDL lipid uptake; Q61009; 0.96% of 320,000 active; ldlA[mSR-BI] CHO cells, DiI-HDL uptake fluorescence, 3 h; inhibition, % at 12.5 µM;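 active = mean replicate inhibition of at least 70% and a set share of replicates each scoring 70 or more; inconclusive = meets just one of the two criteria; inactive = fails both criteria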
Target sequence (Q61009 whole entry, looked up): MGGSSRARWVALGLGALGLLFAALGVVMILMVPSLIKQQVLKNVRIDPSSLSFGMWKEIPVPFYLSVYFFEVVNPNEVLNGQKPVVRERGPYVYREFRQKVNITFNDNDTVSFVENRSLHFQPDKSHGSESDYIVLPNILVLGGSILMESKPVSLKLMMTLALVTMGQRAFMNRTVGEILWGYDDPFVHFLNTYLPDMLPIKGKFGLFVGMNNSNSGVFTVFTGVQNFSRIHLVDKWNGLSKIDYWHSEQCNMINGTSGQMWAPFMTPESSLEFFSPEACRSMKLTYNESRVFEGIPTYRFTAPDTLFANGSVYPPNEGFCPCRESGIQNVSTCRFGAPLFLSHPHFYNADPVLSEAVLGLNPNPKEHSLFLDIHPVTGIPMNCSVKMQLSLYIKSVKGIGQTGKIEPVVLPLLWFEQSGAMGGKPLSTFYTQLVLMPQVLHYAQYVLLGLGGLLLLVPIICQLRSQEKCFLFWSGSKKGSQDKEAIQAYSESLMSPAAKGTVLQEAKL
Xi reactivation: reactivates the inactive X chromosome in mouse fibroblasts; XiGFP mouse fibroblasts, % GFP-positive cells imaging, 3 d; cells co-treated with 5-aza-dC sensitizer; scaled so ellipticine positive control = 100%; activation, % at 7.58 µM; 0.055% of 360,000 active; AID 743238;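 active = mean normalized replicate activation at least 10% and every replicate at or above 10%; inconclusive = only one of the two criteria met; inactive = mean below 10% and not all replicates reach 10%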
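Material: XiGFP fibroblasts, SV40-immortalized; Buffer or medium: DMEM containing 5-aza-dC; Compound dosing: single point; Times: 3 days compound exposure.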
PvdQ acylase: blocks Pseudomonas aeruginosa PvdQ acylase activity; purified PvdQ acylase, fluorescence plate reader; inhibition, % at 10 µM; 0.063% of 340,000 active; AID 488965; in the data active = inhibition above about 30%, passing the limit was not always enough; inconclusive = no clear call, values can overlap the other calls
SR-BI DiI-HDL act: SR-BI HDL lipid transfer activation | 0.096% of 320,000 active | activation, % at 12.5 µM | CHO ldlA[mSR-BI] cells, DiI-HDL uptake fluorescence, 3 h; 100 = double the neutral-control signal;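 active = mean replicate activation of at least 60% and every replicate at or above 60%; inconclusive = mean or all-replicate condition met, but not both; inactive = mean below 60% and not all replicates reaching 60%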
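Test system: SR-BI-overexpressing, LDLR-lacking CHO cells; Medium: Ham's F12 with 0.5% BSA, HEPES 25 mM, pH 7.4; Schedule: 3 h, 37 °C; Technique: bottom-read fluorescence, 550/595 nm.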
dFosB act-1: mouse delta FosB homodimer activation | activation, % at 25 µM | purified delta FosB, TAMRA-CDK5 oligo fluorescence polarization; percent of positive-control signal above neutral wells | 0.99% of 340,000 active | AID 493131 | P13346;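 active = mean activation above about 17%, with every replicate also reaching it, limit read from the data, passing the limit was not always enough; inconclusive = only one of the two conditions met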
DiI quench: quenches DiI-HDL fluorescence, an SR-BI assay artifact; shares compounds with SR-BI DiI inh; cell-free DiI-HDL fluorescence quenching, 30 min; AC50, µM (top dose mostly 35 µM); 20% of 470 active; AID 540326;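 active = quenching, a falling signal, with AC50 below a set limit tied to the top valid dose, actives reach about 32 µM in these data; inconclusive = no clear call, values can overlap the other calls; inactive = rising signal, and the rest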
dFosB act-2: enhances mouse delta FosB homodimer binding to DNA | activation, % at 24.9 µM | shares compounds with dFosB act-1 | 2,400 tested, under 10 active | purified delta FosB, TAMRA-CDK5 oligo fluorescence polarization; normalised: neutral wells 0, positive control 100 | AID 588690;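 active = highest replicate activation at or above 34% and every replicate reaching that threshold; inconclusive = meets only one of the two criteria; inactive = meets neither criterion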;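 also: higher polarization means more probe DNA bound by delta FosB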
Large screens that a line does not name were inactive (follow-up assays come after a bar, where shown).

Cc1ccc(COc2ccsc2-c2n[nH]c(=S)n2C)cc1	none (no result: Ecoli rRNA inh, Xi reactivation)
Cc1ccc(NC(=O)CSc2nnc(NC(=O)c3ccco3)s2)cc1	none
CS/C(=C\[N+](=O)[O-])Nc1ccc(OC(F)(F)F)cc1	none
CCOC(=O)c1[nH]c2c(c1C)C(=O)CC(c1ccc(F)cc1)C2 (stereo not given)	SR-BI DiI inh inconclusive, dFosB act-1 20.8 | DiI quench inactive | dFosB act-2 inactive
C[C@@H]1CCCCO[C@H](CN(C)C(=O)Nc2cccc3ccccc23)[C@H](C)CN([C@@H](C)CO)C(=O)c2cc(NC(=O)Nc3cccc4ccccc34)ccc2O1	none (no result: SR-BI DiI inh, PvdQ acylase, SR-BI DiI-HDL act, dFosB act-1)
COc1ccc(Cl)cc1Nc1nc(-c2sc(NC(=O)C(C)(C)C)nc2C)cs1	none
COc1cc(C(=S)N2CCCC2)ccc1OC(=O)c1ccc(Cl)cc1[N+](=O)[O-]	SR-BI DiI inh 111.6 (no result: Ecoli rRNA inh, Xi reactivation) | DiI quench inactive
CC(=O)Nc1ccc(S(=O)(=O)Nc2cc(C)c(-n3nc4ccccc4n3)cc2O)cc1	SR-BI DiI inh 92.9 (no result: Ecoli rRNA inh, Xi reactivation) | DiI quench 9.6µM
O=C(c1ccc([N+](=O)[O-])cc1)N1CCOC12CCN(c1ncc(C(F)(F)F)cc1Cl)CC2	none (no result: Ecoli rRNA inh, Xi reactivation) | DiI quench inactive
O=C(O)CSCC(=O)N1CCc2c([nH]c3ccccc23)C1C(F)(F)F (stereo not given)	none
Cc1c(C(=O)N2CC3(CC(c4cccc(NC(=O)CC(c5ccccc5)c5ccccc5)c4)=NO3)C[C@@H]2C(N)=O)cc([N+](=O)[O-])cc1[N+](=O)[O-] (stereo not given in full)	none | DiI quench inactive
COc1ccc2sc(-c3ccc(N(C)C)cc3)c(C#CC(C)(C)O)c2c1	SR-BI DiI inh 103 | DiI quench 2.9µM
c1ccc(COn2c(-c3ccccc3)nc3c2CCc2nonc2-3)cc1	SR-BI DiI inh inconclusive (no result: Ecoli rRNA inh, Xi reactivation) | DiI quench inactive
NC(=O)c1ccc(NC(=O)COC(=O)C2CC3C=CC2C3)cc1 (stereo not given)	none
O=C(O)COc1ccccc1/C=N/NC(=O)c1cc(-c2ccccc2)nc2ccccc12	none (no result: SR-BI DiI inh, SR-BI DiI-HDL act)
COc1ccc(/C=N/NC(=O)CCSc2nc3ccccc3s2)cc1OC	none
Clc1ccc(-c2cc(-c3nnc4n3CCCCC4)c3ccccc3n2)cc1	SR-BI DiI inh 82.9 (no result: Ecoli rRNA inh) | DiI quench inactive
C[C@@H](NC(=O)c1ncn2c1c(=O)[nH]c1ccc(Br)cc12)c1ccccc1	none (no result: SR-BI DiI inh, PvdQ acylase, SR-BI DiI-HDL act, dFosB act-1)
COc1ccc2sc(-c3ccc(N(C)C)cc3)c(C#Cc3cncn3C)c2c1	SR-BI DiI inh 77 | DiI quench 2.2µM
CCc1cc2c(=O)c(-c3ccc4c(c3)OCCO4)coc2cc1OS(C)(=O)=O	SR-BI DiI inh 75 | DiI quench inactive
CN1CCN(C(=O)C2(NC(=O)Nc3cccc(F)c3)CCCCC2)CC1	none (no result: Ecoli rRNA inh, Xi reactivation)
O=C(Nc1ccc(N2CCOCC2)cc1)c1cc2c(s1)CCCC2	SR-BI DiI inh 100 | DiI quench 16µM
Nc1[nH]c(C(=O)c2ccccc2)c(-c2ccc([N+](=O)[O-])cc2)c1C(=O)NCCc1c[nH]c2ccccc12	none (no result: SR-BI DiI inh, PvdQ acylase, SR-BI DiI-HDL act, dFosB act-1)
CCNc1nc(Cl)nc(-c2cn(-c3ccccc3)c3ccccc23)n1	SR-BI DiI inh 72.1, dFosB act-1 21.6 | DiI quench inactive | dFosB act-2 inactive
OC(c1ccccc1)(c1nc(-c2csc3ccccc23)cs1)C(F)(F)F (stereo not given)	none (no result: SR-BI DiI inh, PvdQ acylase, SR-BI DiI-HDL act, dFosB act-1)
COc1cccc(S(=O)(=O)N2CCCCN3[C@H](CO)[C@H](c4ccc(C#CC(C)C)cc4)[C@H]3C2)c1	none (no result: SR-BI DiI inh, PvdQ acylase, SR-BI DiI-HDL act, dFosB act-1)
CCOc1cccc2sc(N(CCCN(C)C)C(=O)c3ccc(S(=O)(=O)N4CCc5ccccc5C4)cc3)nc12	none
CCOCCOC(=O)c1[nH]c2c(c1C)C(=O)CC(c1cccs1)C2 (stereo not given)	SR-BI DiI inh 75.2 | DiI quench inactive
CC(=O)NCN1CCN(CNC(C)=O)CC1	none (no result: Ecoli rRNA inh, Xi reactivation)
COc1ccc(-c2nc3ccc(C(=O)NCC(OC)OC)cc3nc2-c2ccc(OC)cc2)cc1	none
COc1ccc(C2/C=C\CN(S(=O)(=O)c3ccc(-c4ccccc4)cc3)CC(=O)N2Cc2ccc(F)cc2)cc1 (stereo not given)	SR-BI DiI inh 81.2 | DiI quench inactive
CCCCCC(=O)Nc1nc(C)c(-c2csc(Nc3ccccc3OC)n2)s1	none
COc1ccc(CCC(=O)Nc2ccc(-c3noc(-c4ccc(OC)c(OC)c4)n3)cc2)cc1	SR-BI DiI inh 101.0, dFosB act-1 28.6 (no result: Ecoli rRNA inh, Xi reactivation) | DiI quench inactive | dFosB act-2 inactive
COc1cccc(-c2cnc3c(c2)C(=O)N([C@H](C)CO)C[C@@H](C)[C@@H](CN(C)Cc2ccncc2)O3)c1	none (no result: SR-BI DiI inh, PvdQ acylase, SR-BI DiI-HDL act, dFosB act-1)
Cc1ccccc1NC(=O)NCC1CCN(c2ccc(S(=O)(=O)N3CCOCC3)cc2)CC1	SR-BI DiI inh 82 | DiI quench inactive
COC(=O)C1C(=O)c2c([nH]c(C(=O)OC3CCCCC3)c2C)CC1C (stereo not given)	none
COc1ccccc1NC(=O)Nc1nnc(Cc2ccccc2F)s1	none
Cc1cccc(NC(=O)N2C3CCCC2CC(NC(=O)C(C)(C)C)C3)c1 (stereo not given)	SR-BI DiI inh 76.2 | DiI quench inactive
COc1cc(NC(=O)c2cc(-c3ccccc3Cl)on2)cc(OC)c1OC	SR-BI DiI inh 83 | DiI quench inactive
COc1ccc(N2CCN(C(=O)c3cc(=O)[nH]c4ccccc34)CC2)cc1	none | DiI quench inactive
COc1ccc(-c2nc(-c3ccc4c(c3)OCO4)[nH]c2-c2ccc(OC)cc2)cc1	SR-BI DiI inh 105.3 (no result: Ecoli rRNA inh) | DiI quench 2.67µM
COc1cc(/C=N/N(c2ccccc2)c2ccccc2)ccc1O	none
Cc1cc(C)c(C)c(S(=O)(=O)N2CCN(CC(=O)NC(=O)NCc3ccccc3)CC2)c1C	SR-BI DiI inh 73.9 (no result: Ecoli rRNA inh, Xi reactivation) | DiI quench inactive
NC1=NC(=O)/C(=C/c2cccc(F)c2)S1	none
